# Test results from the RNAGym collection of RNA variant scans (doi:10.1126/science.aae0568).
# Variants at the floor of the assay were thinned out.
# B1: tRNA (parent)
# chain: GUUCCGUUGGCGUAAUGGUAACGCGUCUCCCUCCUAAGGAGAAGACUGCGGGUUCGAGUCCCGUACGGAACG
# Variants of: B1
# Test: yeast fitness relative to wild type (ratio to wild type); higher = fitter; tRNA-Arg(CCU), competitive growth, 37 C, YPD
# Procedure, shortened: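 Start and end populations of a pooled competition were compared by 100-nucleotide paired-end sequencing of gene amplicons. The Saccharomyces cerevisiae strains carried tRNA-Arg(CCU) gene variants at the native genomic locus, synthesised with a 3% per-site mutation rate at 69 sites, and competed in YPD at 37°C for 24 hours in six parallel replicates. Darwinian fitness relative to wild type was based on the change in genotype frequencies. Genotypes required ≥ 100 starting reads, and estimates < 0.5 were set to 0.5.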
row,Variant,yeast fitness
1,U3C U54G,0.536
2,U3G C49U G58A G63A,0.584
3,U3C U19C A40G C46A,0.74
4,U3C U19A G68A,0.698
5,U3G A45C A70U,0.857
6,U3C U13C A21G A43U,0.708
7,U3G A37C G56A,0.533
8,U3G G25A C27G G50C,0.537
9,U3G C24G C49U G58A G63A,≤ 0.5
10,U3G C31U C34U C46G,≤ 0.5
11,U3C U47G U64A,≤ 0.5
12,U3G U8A C31A C55U,≤ 0.5
13,U3G A36C A45C G58A G68C,≤ 0.5
14,U3C U16A C30U A40C,≤ 0.5
15,U3G C5U U32C G41C,≤ 0.5
16,U3G C5G U19C U47A C55A G68A,≤ 0.5
17,U3C U8C A45U,0.721
18,U3G A42U C49U,0.613
19,U3G G48A,0.856
20,U3G G48U,0.937
21,U3C U28A C34U U47C C60U,≤ 0.5
22,U3G C31U C49U A70C,≤ 0.5
23,U3G C4G C49G,0.826
24,U3G U13C C22A G25C C33U A69C,≤ 0.5

row,Variant,yeast fitness
1,U3G A15G C24G G44A G50A C55U,≤ 0.5
2,U3G C31A A45C,≤ 0.5
3,U3C U13C C31U,0.801
4,U3C U54C C61G,0.577
5,U3C U13A C31U G41A A70C,0.639
6,U3C U8C A69U,0.81
7,U3G C11U A70G,0.576
8,U3G C11A C34G A45C G52C,0.546
9,U3C U13A A20C C30G C31A U54A C55U,0.521
10,U3G C11G U13A C30G C66U A69U,≤ 0.5
11,U3G A14C A20U,≤ 0.5
12,U3G C24A C30U A57C A69U,≤ 0.5
13,U3G C55U C66U,≤ 0.5
14,U3G G6A A36U G48C G52C A57U C60G,0.569
15,U3C U47G,0.7
16,U3C U47A,0.907
17,U3C U47C,0.866
18,U3G U13C A14U C29A C55U,0.611
19,U3C U19A A69U,0.865
20,U3C U13C,0.841
21,U3G C11U C55G,≤ 0.5
22,U3C U32C G58C,1.04
23,U3G G18A C60G,0.538
24,U3G C31G U64A C66U G68C,≤ 0.5

row,Variant,yeast fitness
1,U3G C5U C31A A65U,≤ 0.5
2,U3G U13C C22A,0.656
3,U3G G56A,0.898
4,U3G G9C A20G C29A G67U,≤ 0.5
5,U3C U13A A45C G48A,0.604
6,U3G G25A C61U,0.733
7,U3G A15G A21U C24U G38A,0.571
8,U3G G17A,0.665
9,U3G U16A A65G,0.664
10,U3G C30G,≤ 0.5
11,U3G C30A,0.868
12,U3C U26G,0.868
13,U3C U26A,0.856
14,U3G C30G G56A,≤ 0.5
15,U3G U7G C22U C60G,≤ 0.5
16,U3G C22A,0.682
17,U3G A15C C30G C33G A37C,0.795
18,U3G A42C,0.754
19,U3G A42U,0.758
20,U3C U8C C11A C31A G68C,≤ 0.5
21,U3C U13A A20C C30G C31A G67C,≤ 0.5
22,U3G G17A C30U A57U,≤ 0.5
23,U3G U8C G58A,0.763
24,U3C U8G U28G C31A C61U,≤ 0.5

row,Variant,yeast fitness
1,U3G C46A A57U A69U,≤ 0.5
2,U3C U16G U19A A43C C49U A57U,≤ 0.5
3,U3G G18C G44A,≤ 0.5
4,U3G C49A G63U G67A,≤ 0.5
5,U3G G12C A42U G67C,≤ 0.5
6,U3G A21G C31G C33U A43U G56A A69U,≤ 0.5
7,U3C U47C C49U G51A,≤ 0.5
8,U3G C22U A57G C60A A65U,0.63
9,U3G G44C U54A,≤ 0.5
10,U3G G48A A69U,0.638
11,U3G U13C A14U C29A,0.672
12,U3G U8A G18C G50C,≤ 0.5
13,U3G C30A C31G,0.669
14,U3C U19A G52A U59C C66A G67A,≤ 0.5
15,U3C U8G U32A C33G C61U C62U,0.561
16,U3G A14U C29U A37G G51A,≤ 0.5
17,U3G C11U A45U,0.559
18,U3C U26A C33U C49U,≤ 0.5
19,U3C U59C A69C,1.02
20,U3C U8A A43G A57U G63A,≤ 0.5
21,U3G C24G C49U C55G G58A,≤ 0.5
22,U3G A57G,0.908
23,U3G C4G C22U C29U A65G,≤ 0.5
24,U3C U8G U32A C33G U53A A69C,≤ 0.5

row,Variant,yeast fitness
1,U3C U7A G44C C61U C62U G63C U64A C66U A69G,≤ 0.5
2,U3C U16G,0.823
3,U3G C66U A70U,0.534
4,U3G G9C C33G G63A,0.606
5,U3G C11G G44A G48A,≤ 0.5
6,U3G C5U U32C G41C C49U G67A,≤ 0.5
7,U3G C27G C49G A70G,≤ 0.5
8,U3G A43G A45U,0.539
9,U3G C62A,0.75
10,U3G A45C A69U,1.08
11,U3G C4U U35A G58A G67U,≤ 0.5
12,U3G C22A C24U U35G A45U,≤ 0.5
13,U3G C24U C34U A40G C55G,≤ 0.5
14,U3G G10A A21C U28A G68C,≤ 0.5
15,U3G A42C G67C,≤ 0.5
16,U3G C49G C60G C62G G63A,≤ 0.5
17,U3C U19C C24A G58A,≤ 0.5
18,U3G A45C,0.973
19,U3G A45G,1
20,U3G C22A C24U U35G A45U G56A,≤ 0.5
21,U3G G52C C62A A65C A70U,≤ 0.5
22,U3C U16G U19A A43C A57U A69C,≤ 0.5
23,U3G U8A U26G G38C A40C U53C,0.566
24,U3G C11U U19C A20U A43U C62G C66A A69C,≤ 0.5

row,Variant,yeast fitness
1,U3G A43C G48A A70C,0.617
2,U3C U7G A14C C31A G50A G52C A65C,≤ 0.5
3,U3G G50A C62U,1.04
4,U3G C5A,0.779
5,U3G U8C A15U C49A,0.597
6,U3G A36G,0.977
7,U3G A36U,0.598
8,U3G A37C A42U A43G G58C C62U,≤ 0.5
9,U3C U28A,0.832
10,U3G C27U U35G A42U,≤ 0.5
11,U3C U19A G58C C62G A70U,≤ 0.5
12,U3C U19A C46A,0.716
13,U3C U26C A42U,0.939
14,U3G C24A A40C,≤ 0.5
15,U3C U32C A42U,0.686
16,U3G G10C C46U G48A,≤ 0.5
17,U3G C22U C27U G56A,≤ 0.5
18,U3G C46U C49U,0.698
19,U3G G23A A36U A43G C61A A70G,≤ 0.5
20,U3G A15G G23A U47C,≤ 0.5
21,U3C U28G G39C,≤ 0.5
22,U3C U13C U16A C61A U64C,0.582
23,U3G G68U,0.808
24,U3C U8C G9A A69U,0.564

row,Variant,yeast fitness
1,U3C U13A A20C C30G C31A,≤ 0.5
2,U3C U16A C34A U53C C60U,≤ 0.5
3,U3G A43G U47A C49A,0.535
4,U3C U13C C24U G52A,0.576
5,U3G C31U C49U G50A,≤ 0.5
6,U3G U13C A14U C29A A69C,0.562
7,U3G C55A G58A,≤ 0.5
8,U3C U13C C24U G52A G68A,≤ 0.5
9,U3G G25A A45U C62A,≤ 0.5
10,U3C U26G G67C,≤ 0.5
11,U3C U26G G63A,≤ 0.5
12,U3C U19A G50C C62G C66U,0.575
13,U3C U8A A15C C31G C49U A57U,0.609
14,U3C U8C C11A U32G C61A C62A,≤ 0.5
15,U3G C30U G48C G68C,0.526
16,U3C U32C,0.839
17,U3G C4A G9A U64A,≤ 0.5
18,U3G C5U G39A C49U,≤ 0.5
19,U3G U13A,1.1
20,U3G C4G G6C C29A A36C G52C U64C,≤ 0.5
21,U3C U7C U35C,0.505
22,U3G A15U,0.633
23,U3G A15G,0.846
